The test system of one test is tyrosinase from potato. Nature of the test: Tyrosinase activity. It is filed as biochemical. Conditions: 50 μM, incubation for 0–20 min. The gist of the method: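 Tyrosinase was isolated and purified from potato. The enzyme extract was preincubated at 30 °C in 0.05 M phosphate buffer pH 6.8 containing 50 μM test compound. L-DOPA was added from a 5 mM solution. DOPAchrome formation was followed at 475 nm over time (ε = 3600), and the initial rate gave activity. Control was a blank with 1% DMSO.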

Test [1] concerns CcO. Put plainly: CcO activity in treated HeLa cells. It is filed as cell-based, human. Conditions: HeLa cells treated 24 h with 50 μM, then lysed. The gist of the method: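 HeLa cells were treated 24 h with 50 μM test compound and lysed. Ferrocytochrome c (cytochrome c reduced with dithiothreitol) was added, and the absorbance change at 550 nm was followed, using a reduced–oxidized extinction difference of 21.84. One unit oxidizes […] at pH 7.4, 25 °C. Control was a blank containing 1% DMSO. Results are mean ± SD of at least three experiments in duplicate.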

The subject of test [2] is CcO. Put plainly: CcO activity in lysates of untreated HeLa cells. It is filed as biochemical, human. Conditions: incubation for 30 min with 50 μM. In short, it runs like this: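 Untreated HeLa cells were lysed, and lysates were incubated 30 min with 50 μM test compound. CcO activity was then read with a human CcO ELISA kit. Control was a blank containing 1% DMSO. Results are mean ± SD of at least three experiments, each condition in duplicate.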

A further test has as its system bovine SOD1. Put plainly: Inhibition of bovine SOD1 activity in pH 7.4 buffer. Conditions: 1 μM SOD1, 5 μM compound, 60 min, 37 °C, 1% DMSO. It is filed as biochemical. In short, it runs like this:
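Bovine SOD1 (1 μM) was preincubated 60 min at 37 °C with 5 μM test compound in pH 7.4 buffer containing 1% DMSO. Activity was then measured with a SOD1-specific superoxide dismutase assay kit. Control was the same buffer with 1% DMSO. n ≥ 3, each condition in duplicate; results are mean ± SD.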

Structures are written as SMILES. Some results are limits rather than exact numbers.

As for `[SH-].[SH-].[S]=[Mo]=[S]` [TM, tetrathiomolybdate], in the test on tyrosinase from potato, the “reduction in tyrosinase activity relative to the control” value is reported as “complete inactivation of the enzyme”. In the test on CcO [1], the “CcO activity relative to control” value is “reduced to half of that of the control”. Moreover, in the test on CcO [2], the “CcO activity in lysates of untreated cells” value was “partial”.
`[N-]=[N+]=[N-].[Na+]` [NaN3]: in the test with CcO [1], the “CcO activity relative to control” value is “complete inactivation of CcO”. The “CcO activity in lysates of untreated cells” value in the test on CcO [2] is “complete inactivation of CcO”.
`CCN(CC)C(=S)S` [DDC, diethyldithiocarbamate]: in the test with bovine SOD1, the “SOD1 activity, % of the control” value is on record as over 60%.
